Results on ten compounds are retold here after ChEMBL document CHEMBL1138110, “Microwave-assisted synthesis of N-alkylated benzotriazole derivatives: antimicrobial studies” (2006).

Where a name gives a salt, the structure may show the parent alone.

The test system of assay [1] is Aspergillus flavus. Description: Antifungal activity against Aspergillus flavus by disk diffusion method at 25 ug/disk. The following applies: read-out: IZ. The assay is classed as functional. The procedure, abridged:
(§1)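 Fungi kept on potato dextrose agar at 28 °C; conidia scraped from 5–15 day PDA cultures into distilled water, filtered through sterile cotton, resuspended, adjusted by hemocytometer to about 10^6 CFU/mL. Paper disks bore 25 µg compound, 10 µg nystatin reference, or DMSO alone. Plates at 4 °C ≥2 h, then 28 °C; zone diameter (mm) read at 48 h; mean of three determinations.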
(In agar diffusion tests the substance spreads into inoculated agar from a disc or well.)

Assay [2] relates to Fusarium oxysporum. The experiment in a line: Antifungal activity against Fusarium oxysporum by disk diffusion method at 25 ug/disk. It counts as functional. To be noted: read-out: IZ. The procedure, abridged:
as §1

For assay [3], the system named is Trichoderma. The experiment in a line: Antifungal activity against Trichoderma species by disk diffusion method at 25 ug/disk. It counts as functional. To be noted: read-out: IZ. In outline:
as §1

In assay [4] the test system is Fusarium verticillioides. Description: Antifungal activity against Fusarium moniliforme by disk diffusion method at 25 ug/disk. It counts as functional. The following applies: read-out: IZ. In outline: as §1
Assay [5] concerns Bacillus subtilis. The experiment in a line: Antibacterial activity against Bacillus subtilis by disk diffusion method at 25 ug/disk. The assay is classed as functional. To be noted: read-out: IZ. In outline: (§2)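 Bacteria kept on LB agar, grown in LB broth, spun 10,000 rpm 5 min, pellet taken up in double-distilled water, density set by hemocytometer to about 10^4 CFU/mL for plate inoculation. Paper disks carried 25 µg test compound or 10 µg streptomycin/tetracycline reference; DMSO-only disks as negative control. Plates held at 4 °C ≥2 h, then 28 °C; inhibition zone diameter (mm) read at 24 h; mean of three determinations.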

In assay [6] the test system is Escherichia coli. The experiment in a line: Antibacterial activity against Escherichia coli by disk diffusion method at 25 ug/disk. It counts as functional. The following applies: read-out: IZ. The procedure, abridged: as §2
The test system of assay [7] is Pseudomonas fluorescens. Description: Antibacterial activity against Pseudomonas fluorescens by disk diffusion method at 25 ug/disk. It counts as functional. The following applies: read-out: IZ. In outline:
as §2

The test system of assay [8] is Xanthomonas campestris. Description: Antibacterial activity against Xanthomonas campestris pvs by disk diffusion method at 25 ug/disk. It counts as functional. To be noted: read-out: IZ. In outline:
as §2

For assay [9], the system named is Xanthomonas oryzae. The experiment in a line: Antibacterial activity against Xanthomonas oryzae by disk diffusion method at 25 ug/disk. It counts as functional. To be noted: read-out: IZ.
For assay [10], the system named is Aspergillus niger. Description: Antifungal activity against Aspergillus niger by disk diffusion method at 25 ug/disk. It counts as functional. The following applies: read-out: IZ. In outline:
as §1

In assay [11] the test system is Xanthomonas campestris. Description: Antibacterial activity against Xanthomonas campestris pvs by disk diffusion method at 10 ug/disk. The following applies: read-out: IZ. It counts as functional.
Assay [12] relates to Xanthomonas oryzae. The experiment in a line: Antibacterial activity against Xanthomonas oryzae by disk diffusion method at 10 ug/disk. To be noted: read-out: IZ. The assay is classed as functional.
Assay [13] has as its system Aspergillus flavus. Description: Antifungal activity against Aspergillus flavus by disk diffusion method at 10 ug/disk. The assay is classed as functional, organism-based. In outline: (§3)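 Fungi kept on potato dextrose agar at 28 °C. Conidia scraped from 5–15 day PDA cultures into water, cotton-filtered, and adjusted by hemocytometer to ~10^6 CFU/mL. Disks carried 10 µg; DMSO-only disks as negative control. Plates held at 4 °C ≥2 h, then 28 °C; inhibition zone diameter (mm) read after 48 h. Mean of three determinations.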

The subject of assay [14] is Fusarium oxysporum. Description: Antifungal activity against Fusarium oxysporum by disk diffusion method at 10 ug/disk. The assay is classed as functional, organism-based. The procedure, abridged:
as §3

In assay [15] the test system is Trichoderma. Description: Antifungal activity against Trichoderma species by disk diffusion method at 10 ug/disk. It counts as functional, organism-based. The procedure, abridged:
as §3

In assay [16] the test system is Fusarium verticillioides. The experiment in a line: Antifungal activity against Fusarium moniliforme by disk diffusion method at 10 ug/disk. It counts as functional, organism-based. In outline:
as §3

In assay [17] the test system is Aspergillus niger. The experiment in a line: Antifungal activity against Aspergillus niger by disk diffusion method at 10 ug/disk. It counts as functional, organism-based. In outline:
as §3

Assay [18] relates to Bacillus subtilis. Description: Antibacterial activity against Bacillus subtilis by disk diffusion method at 10 ug/disk. It counts as functional. The following applies: read-out: IZ.
In assay [19] the test system is Escherichia coli. The experiment in a line: Antibacterial activity against Escherichia coli by disk diffusion method at 10 ug/disk. The following applies: read-out: IZ. It counts as functional. The procedure, abridged:
as §2

Assay [20] concerns Pseudomonas fluorescens. Description: Antibacterial activity against Pseudomonas fluorescens by disk diffusion method at 10 ug/disk. To be noted: read-out: IZ. The assay is classed as functional.

On to `O=C(Cn1nnc2ccccc21)c1ccc(Cl)cc1`, for which the zone of inhibition at 25 µg/disc was determined as 5 mm with Aspergillus flavus [1]; 6 mm with Fusarium oxysporum [2]; 2 mm in the assay on Trichoderma [3]; 3 mm with Fusarium verticillioides [4]; 6 mm in the assay with Bacillus subtilis [5]; 5 mm with Escherichia coli [6]. The zone of inhibition at 25 µg/disc in the assay on Pseudomonas fluorescens [7] was determined as 3 mm; with Xanthomonas campestris [8], 4 mm; with Xanthomonas oryzae [9], 2 mm; in the assay with Aspergillus niger [10] it was 4 mm.

In the case of `COc1cc(Br)c(Cn2nnc3ccccc32)cc1OC`, the zone of inhibition at 25 µg/disc in the assay on Aspergillus flavus [1] worked out at 10 mm; with Fusarium oxysporum [2], 14 mm; in the assay on Trichoderma [3], 16 mm; in the assay with Fusarium verticillioides [4] it was 13 mm; in the assay on Bacillus subtilis [5], 12 mm; in the assay on Escherichia coli [6], 15 mm. For the same compound, the zone of inhibition at 25 µg/disc came out at 18 mm in the assay with Pseudomonas fluorescens [7], 12 mm in the assay on Xanthomonas campestris [8] and 9 mm in the assay with Aspergillus niger [10].

For `O=[N+]([O-])c1ccc(Cn2nnc3ccccc32)cc1`, the zone of inhibition at 25 µg/disc stood at 7 mm with Aspergillus flavus [1]; 9 mm in the assay on Fusarium oxysporum [2]; 11 mm in the assay with Trichoderma [3]; 8 mm with Fusarium verticillioides [4]; 6 mm with Bacillus subtilis [5]; 7 mm with Escherichia coli [6]. Further, the figures for the zone of inhibition at 25 µg/disc in the assay on Pseudomonas fluorescens [7], in the assay with Xanthomonas campestris [8] and in the assay on Aspergillus niger [10] were 8 mm, 4 mm and 5 mm, respectively.

`CCCCn1nnc2ccccc21`: the zone of inhibition at 25 µg/disc in the assay on Aspergillus flavus [1] stood at 11 mm; with Fusarium oxysporum [2], 14 mm; in the assay with Trichoderma [3] it was 15 mm; with Fusarium verticillioides [4], 12 mm; in the assay with Bacillus subtilis [5], 13 mm; with Escherichia coli [6], 14 mm. Moreover, the zone of inhibition at 25 µg/disc was 19 mm in the assay with Pseudomonas fluorescens [7], 12 mm with Xanthomonas campestris [8], 12 mm in the assay on Xanthomonas oryzae [9] and 8 mm in the assay on Aspergillus niger [10].

As to `CCCn1nnc2ccccc21`, the zone of inhibition at 25 µg/disc in the assay with Aspergillus flavus [1] was 4 mm; in the assay on Fusarium oxysporum [2], 6 mm; with Trichoderma [3], 1 mm; with Fusarium verticillioides [4], 4 mm; with Bacillus subtilis [5], 6 mm; in the assay with Escherichia coli [6], 4 mm. The zone of inhibition at 25 µg/disc with Pseudomonas fluorescens [7] is 1 mm; in the assay on Xanthomonas campestris [8] it was 3 mm; in the assay with Xanthomonas oryzae [9] it was 2 mm; in the assay on Aspergillus niger [10], 5 mm.

In the case of `CN(C)[C@@H]1C(O)=C(C(N)=O)C(=O)[C@@]2(O)C(O)=C3C(=O)c4c(O)cccc4[C@@](C)(O)[C@H]3C[C@@H]12` [TETRACYCLINE], the zone of inhibition at 10 µg/disc in the assay with Xanthomonas campestris [11] was 12 mm; in the assay with Xanthomonas oryzae [12], 11 mm.

In the case of NYSTATIN, the inhibition zone (IZ) came to 10 mm with Aspergillus flavus [13]; 14 mm with Fusarium oxysporum [14]; 16 mm with Trichoderma [15]; 12 mm with Fusarium verticillioides [16]; 8 mm in the assay on Aspergillus niger [17].

As to `Cc1cc2c(cc1Cn1nnc3ccccc31)OCO2`, the zone of inhibition at 25 µg/disc in the assay with Aspergillus flavus [1] stood at 19 mm; with Fusarium oxysporum [2] it was 22 mm; in the assay with Trichoderma [3], 20 mm; in the assay with Fusarium verticillioides [4], 18 mm; in the assay with Bacillus subtilis [5] it was 18 mm; in the assay with Escherichia coli [6] it was 20 mm. In addition, the zone of inhibition at 25 µg/disc was 22 mm in the assay with Pseudomonas fluorescens [7], 18 mm in the assay on Xanthomonas campestris [8], 19 mm in the assay with Xanthomonas oryzae [9] and 16 mm in the assay with Aspergillus niger [10].

Take `CN[C@@H]1[C@H](O[C@H]2[C@H](O[C@H]3[C@H](O)[C@@H](O)[C@H](N=C(N)N)[C@@H](O)[C@@H]3N=C(N)N)O[C@@H](C)[C@]2(O)C=O)O[C@@H](CO)[C@H](O)[C@H]1O` [STREPTOMYCIN SULFATE]: the values for the zone of inhibition at 10 µg/disc in the assay with Bacillus subtilis [18], with Escherichia coli [19] and with Pseudomonas fluorescens [20] were 12 mm, 14 mm and 18 mm, respectively.

Turning to `N#Cc1ccccc1-c1ccc(Cn2nnc3ccccc32)cc1`, the zone of inhibition at 25 µg/disc came out at 17 mm in the assay on Aspergillus flavus [1]; 20 mm in the assay with Fusarium oxysporum [2]; 18 mm with Trichoderma [3]; 17 mm in the assay on Fusarium verticillioides [4]; 16 mm with Bacillus subtilis [5]; 18 mm in the assay on Escherichia coli [6]. The zone of inhibition at 25 µg/disc with Pseudomonas fluorescens [7] came to 21 mm; in the assay on Xanthomonas campestris [8], 16 mm; with Xanthomonas oryzae [9], 15 mm; with Aspergillus niger [10], 14 mm.
